“And” between values parts separate entries of the source, which are not always exact repeats. Identical values can stand only once. Like-named read-outs stand apart in the source and are kept apart here.
Assays:
RPMI-8226 = assay: cells; type: cell-based; conditions: RPMI-8226, 10^−5 M, 48 h
SNB-19 = assay: cells; type: cell-based; conditions: SNB-19, 10^−5 M, 48 h
CCRF-CEM = assay: cells; type: cell-based; conditions: 10^−5 M, 48 h
M14 = assay: cells; type: cell-based; conditions: M14, 10^−5 M, 48 h
UO-31 = assay: cells; type: cell-based; conditions: UO-31, 10^−5 M, 48 h
SK-MEL-5 = assay: cells; type: cell-based; conditions: SK-MEL-5, 10^−5 M, 48 h
SF-295 = assay: cells; type: cell-based; conditions: SF-295, 10^−5 M, 48 h
NCI-H23 = assay: cells; type: cell-based; conditions: NCI-H23, 10^−5 M, 48 h
NCI-H460 = assay: cells; type: cell-based; conditions: NCI-H460, 10^−5 M, 48 h
BT-549 = assay: cells; type: cell-based; conditions: BT-549, 10^−5 M, 48 h
KM 12 = assay: cells; type: cell-based; conditions: KM 12, 10^−5 M, 48 h
OVCAR-3 = assay: cells; type: cell-based; conditions: OVCAR-3, 10^−5 M, 48 h
MOLT-4 = assay: cells; type: cell-based; conditions: MOLT-4, 10^−5 M, 48 h
NCI-H226 = assay: cells; type: cell-based; conditions: NCI-H226, 10^−5 M, 48 h
SN12C = assay: cells; type: cell-based; conditions: 10^−5 M, 48 h
UACC-62 = assay: cells; type: cell-based; conditions: UACC-62, 10^−5 M, 48 h
OVCAR-5 = assay: cells; type: cell-based; conditions: OVCAR-5, 10^−5 M, 48 h
HCC-2998 = assay: cells; type: cell-based; conditions: HCC-2998, 10^−5 M, 48 h
SF-539 = assay: cells; type: cell-based; conditions: SF-539, 10^−5 M, 48 h
SK-OV-3 = assay: cells; type: cell-based; conditions: SK-OV-3, 10^−5 M, 48 h
MDA-MB-468 = assay: cells; type: cell-based; conditions: MDA-MB-468, 10^−5 M, 48 h
MCF7 = assay: cells; type: cell-based; conditions: MCF7, 10^−5 M, 48 h
RXF 393 = assay: cells; type: cell-based; conditions: RXF 393, 10^−5 M, 48 h
A549/ATCC = assay: cells; type: cell-based; conditions: A549/ATCC, 10^−5 M, 48 h
JNK2 = JNK2 (Homo sapiens, UniProt P45984); assay: in vitro kinase assay, GST-c-Jun; type: biochemical
JNK2, sequence (P45984 whole entry): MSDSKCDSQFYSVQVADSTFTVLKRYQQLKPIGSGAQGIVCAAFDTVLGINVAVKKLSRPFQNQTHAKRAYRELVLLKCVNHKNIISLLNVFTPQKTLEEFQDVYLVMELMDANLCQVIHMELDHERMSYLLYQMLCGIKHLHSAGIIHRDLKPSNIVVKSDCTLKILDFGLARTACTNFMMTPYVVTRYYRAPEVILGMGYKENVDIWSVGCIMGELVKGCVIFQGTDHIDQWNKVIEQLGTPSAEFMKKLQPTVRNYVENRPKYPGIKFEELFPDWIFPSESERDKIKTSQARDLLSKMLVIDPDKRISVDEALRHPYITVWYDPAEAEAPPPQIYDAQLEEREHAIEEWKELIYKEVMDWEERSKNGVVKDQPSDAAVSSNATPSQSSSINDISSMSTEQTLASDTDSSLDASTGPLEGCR

SK-MEL-28 = assay: cells; type: cell-based; conditions: SK-MEL-28, 10^−5 M, 48 h
K-562 = assay: cells; type: cell-based; conditions: K-562, 10^−5 M, 48 h
p38MAPKα = p38MAPKα (Homo sapiens, UniProt Q16539); assay: in vitro kinase assay, GST-ATF2; type: biochemical
p38MAPKα, sequence (Q16539 whole entry): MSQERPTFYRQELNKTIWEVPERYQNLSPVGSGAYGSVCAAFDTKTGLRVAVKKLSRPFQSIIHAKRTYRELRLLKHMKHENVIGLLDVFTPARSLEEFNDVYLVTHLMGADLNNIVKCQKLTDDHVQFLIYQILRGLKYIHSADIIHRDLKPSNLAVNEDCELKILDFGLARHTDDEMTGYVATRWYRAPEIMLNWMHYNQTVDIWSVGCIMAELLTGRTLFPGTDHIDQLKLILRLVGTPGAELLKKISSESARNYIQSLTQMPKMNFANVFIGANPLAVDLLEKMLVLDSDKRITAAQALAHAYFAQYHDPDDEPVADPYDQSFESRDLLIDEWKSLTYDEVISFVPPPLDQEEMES

SR = assay: cells; type: cell-based; conditions: 10^−5 M, 48 h
MDA-MB-435 = assay: cells; type: cell-based; conditions: MDA-MB-435, 10^−5 M, 48 h
MALME-3M = assay: cells; type: cell-based; conditions: MALME-3M, 10^−5 M, 48 h
ACHN = assay: cells; type: cell-based; conditions: 10^−5 M, 48 h
IGROV1 = assay: cells; type: cell-based; conditions: IGROV1, 10^−5 M, 48 h
SNB-75 = assay: cells; type: cell-based; conditions: SNB-75, 10^−5 M, 48 h
ERK2 = ERK2 (Rattus norvegicus, UniProt P63086); assay: in vitro radioactive kinase assay, Ets-1 phosphorylation by ERK2; type: biochemical
ERK2, sequence (P63086 whole entry): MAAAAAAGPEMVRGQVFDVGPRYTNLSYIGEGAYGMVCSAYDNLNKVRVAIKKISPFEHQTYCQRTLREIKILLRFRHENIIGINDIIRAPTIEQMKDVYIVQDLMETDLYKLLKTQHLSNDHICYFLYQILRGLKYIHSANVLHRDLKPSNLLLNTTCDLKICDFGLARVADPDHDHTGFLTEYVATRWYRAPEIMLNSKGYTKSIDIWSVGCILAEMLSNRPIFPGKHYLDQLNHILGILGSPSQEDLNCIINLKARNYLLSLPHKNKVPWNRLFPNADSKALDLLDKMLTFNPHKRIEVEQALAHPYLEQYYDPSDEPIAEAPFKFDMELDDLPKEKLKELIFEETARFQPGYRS
How it was run: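 Activated rat ERK2 (2 nM) was tested with His-Ets-1 (1–138) at 28–30 °C in HEPES pH 7.5 buffer with 11 mM MgCl2, BSA and 5% DMSO. Reactions were started with [γ-32P]ATP (10 or 100 μM).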

HCT-15 = assay: cells; type: cell-based; conditions: HCT-15, 10^−5 M, 48 h

## Cn1c(=O)c2c(=O)c3c4c(oc3oc2c2ccccc21)C(=O)c1ccccc1C4=O [5a, 5-Methyl-5H-naphthalen[2″,3″:4′,5′]furo[3′,2′:4′,5,6]pyrano [3,2-c]quinoline-6,7,8,13-tetraone]
RPMI-8226
  Growth percent (G%): 100.23%
SNB-19
  Growth percent (G%): 110.38%
CCRF-CEM
  Growth percent (G%): 92.93%
M14
  Growth percent (G%): 98.25%
UO-31
  Growth percent (G%): 137.02%
SK-MEL-5
  Growth percent (G%): 97.56%
SF-295
  Growth percent (G%): 101.32%
NCI-H23
  Growth percent (G%): 86.15%
NCI-H460
  Growth percent (G%): 108.09%
BT-549
  Growth percent (G%): 104.21%
KM 12
  Growth percent (G%): 95.63%
OVCAR-3
  Growth percent (G%): 98.93%
MOLT-4
  Growth percent (G%): 87.37%
NCI-H226
  Growth percent (G%): 88.55%
SN12C
  Growth percent (G%): 125.68%
UACC-62
  Growth percent (G%): 93.45%
OVCAR-5
  Growth percent (G%): 102.02%
HCC-2998
  Growth percent (G%): 103.64%
SF-539
  Growth percent (G%): 93.83%
SK-OV-3
  Growth percent (G%): 95.03%
MDA-MB-468
  Growth percent (G%): 64.82%
MCF7
  Growth percent (G%): 76.73%
RXF 393
  Growth percent (G%): 87.68%
A549/ATCC
  Growth percent (G%): 85.17%
JNK2
  ability to inhibit JNK2 (in words): did not show any ability to inhibit
JNK2; read-out: JNK2 IC50, 2 μM GST-c-Jun (1–221)
  IC50: > 200000 nM
SK-MEL-28
  Growth percent (G%): 107.21%
K-562
  Growth percent (G%): 89.61%
p38MAPKα
  ability to inhibit p38MAPKα (in words): did not show any ability to inhibit
p38MAPKα; read-out: p38MAPKα IC50, 10 μM GST-ATF2
  IC50: > 200000 nM
SR
  Growth percent (G%): 92.01%
MDA-MB-435
  Growth percent (G%): 105.3%
MALME-3M
  Growth percent (G%): 113.29%
ACHN
  Growth percent (G%): 85.7%
IGROV1
  Growth percent (G%): 65.92%
SNB-75
  Growth percent (G%): 101.36%
ERK2; read-out: ERK2 IC50, 100 μM ATP, 10 μM Ets-1
  IC50: 108000 ± 12200 nM
ERK2; read-out: ERK2 IC50 at 100 μM ATP /10mM Ets-1, Table 4, 100 μM ATP /10mM Ets-1
  IC50: > 100000 nM
HCT-15
  Growth percent (G%): 94.13%

## O=C1C(Cl)=C(c2c(O)c3c(=O)n(-c4ccccc4)c4ccccc4c3oc2=O)C(=O)c2ccccc21 [compound 6, 3-(3-Chloro-1,4-dioxo-1,4-dihydronaphthalen-2-yl)-4-hydroxy-6-phenyl-2H-pyrano[3,2-c]quinoline-2,5(6H)-dione]
RPMI-8226
  Growth percent (G%): 19.65%
SNB-19
  Growth percent (G%): 27.87%
CCRF-CEM
  Growth percent (G%): 17.76%
M14
  Growth percent (G%): 44.74%
UO-31
  Growth percent (G%): 64.18%
SK-MEL-5
  Growth percent (G%): 17.66%
SF-295
  Growth percent (G%): 18.38%
NCI-H23
  Growth percent (G%): 38.22%
NCI-H460
  Growth percent (G%): 33.57%
BT-549
  Growth percent (G%): 12.26%
KM 12
  Growth percent (G%): 18.86%
OVCAR-3
  Growth percent (G%): 2.15%
MOLT-4
  Growth percent (G%): 16.13%
NCI-H226
  Growth percent (G%): 86.30%
SN12C
  Growth percent (G%): −14.11%
UACC-62
  Growth percent (G%): 13.17%
OVCAR-5
  Growth percent (G%): 88.70%
HCC-2998
  Growth percent (G%): 42.85%
SF-539
  Growth percent (G%): −5.45%
SK-OV-3
  Growth percent (G%): 67.28%
MDA-MB-468
  Growth percent (G%): −27.29%
MCF7
  Growth percent (G%): 51.60%
RXF 393
  Growth percent (G%): 69.20%
A549/ATCC
  Growth percent (G%): 37.73%
JNK2
  IC50: 4200 ± 900 nM
  ability to inhibit JNK2 (in words): little tendency to inhibit
SK-MEL-28
  Growth percent (G%): 39.37%
K-562
  Growth percent (G%): 26.84%
p38MAPKα
  ability to inhibit p38MAPKα (in words): little tendency to inhibit
p38MAPKα; p38MAPKα IC50, 10 μM GST-ATF2
  IC50: 3100 ± 500 nM
SR
  Growth percent (G%): 11.44%
MDA-MB-435
  Growth percent (G%): 87.80%
MALME-3M
  Growth percent (G%): 42.00%
ACHN
  Growth percent (G%): 28.55%
IGROV1
  Growth percent (G%): 71.85%
SNB-75
  Growth percent (G%): 31.77%
ERK2; 5 μM inhibitor, 100 μM vs 10 μM Ets-1, 100 μM ATP
  effect of excess Ets-1 (100 μM) on inhibition of ERK2: did not rescue
ERK2; ERK2 IC50, 10 μM ATP
  IC50: 90 nM and 86 nM
ERK2; ERK2 IC50, 100 μM ATP, 10 μM Ets-1
  IC50: ~160 nM and 160 nM
ERK2; ERK2 IC50 at 100 μM ATP /10mM Ets-1, Table 4, 100 μM ATP /10mM Ets-1
  IC50: 160 ± 20 nM
HCT-15
  Growth percent (G%): 66.56%

From PMC6543826 (Bioorganic chemistry, 2018)
